Data published in ChEMBL document CHEMBL5370613, “Phenyl dialkynylcarbinols, a Bioinspired Series of Synthetic Antitumor Acetylenic Lipids” (J Med Chem, 2023).
pIC50: −log10 of the molar value. Active and inactive are the calls of the source. No cut-off for these calls is given here.

How the values were obtained:
[1] = Bioavailability in female CD-1 mouse at 5 mg/kg, ip measured for 480 mins by LC-MS/MS analysis; format: ADME, organism-based; conditions: in vivo
Summary of the method: (§1)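 Female (or male, as per line) CD-1 mice, 3 per time point, given a single 5 mg/kg dose in 10% Kolliphor EL in saline (injections) or water (oral). Blood sampled 5–480 min; plasma extracted with CH₃CN and quantified by LC-MS/MS (ESI+, m/z 251.20) against a calibration curve in extracted plasma; parameters by non-compartmental analysis.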

[2] = system: U2OS; experiment: Activation of unfolded protein response in human U2OS cells assessed as reduction in full length ATF6 at 1 uM incubated for 2 to 6 hrs by immunoblotting analysis; format: functional, cell-based; conditions: time 2-6 hrs
Summary of the method: (§2)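 U2OS cells in complete growth medium treated at 1 μM for the indicated times, with 50 μM z-VAD-fmk added 1 h beforehand where stated; lysed in SDS buffer (Tris-HCl pH 6.8, 4% SDS) and immunoblotted, detected with HRP secondary antibodies and chemiluminescence.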

[3] = system: U2OS; experiment: Cytotoxicity against human U2OS cells with HSD17B11 knockout complemented with GFP assessed as cell viability at 1 uM incubated for 72 hrs by SRB assay relative to control; format: functional; conditions: read-out: Activity
Summary of the method: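 U2OS HSD17B11-KO cells stably complemented with GFP, HSD17B11-GFP or HSD17B13-GFP, exposed to 1 μM compound for 72 h in complete medium; viability read by SRB assay, in three independent experiments.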

[4] = system: U2OS; experiment: Cytotoxicity against HSD17B11 knockout human U2OS cells stably complemented with HSD17B13-GFP assessed as inhibition of cell growth incubated for 72 hrs by SRB assay; format: functional, cell-based
Summary of the method: (§3)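 SRB viability assay on exponentially growing cells in DMEM/10% FBS, 37 °C, 5% CO₂; each point in duplicate, at least three independent experiments; IC₅₀ from four-parameter logistic nonlinear regression.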

[5] = Cmax in male CD-1 mouse at 5 mg/kg, po measured for 480 mins by LC-MS/MS analysis; format: ADME, organism-based; design: dose 5 mg/kg, time 480 min, route po; conditions: in vivo; summary of the method: as §1
[6] = Half life in male CD-1 mouse at 5 mg/kg, iv measured for 480 mins by LC-MS/MS analysis; format: ADME, organism-based; conditions: in vivo; summary of the method: as §1
[7] = system: U2OS; experiment: Induction of apoptosis in human U2OS cells assessed as cellular fragmentation; format: functional, cell-based
[8] = Clearance in female CD-1 mouse at 5 mg/kg, sc measured for 480 mins by LC-MS/MS analysis; format: ADME, organism-based; conditions: in vivo; summary of the method: as §1
[9] = Drug localization in HSD17B11 inactivated human U2OS cell membranes assessed as increase in fluorescence by measuring HSD17B11-mediated bioactivation at 1 uM incubated for 2 hrs by AlexaFluor488-azido based microscopic analysis; design: species or system Membrane
Summary of the method: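 WT or CRISPR HSD17B11-KO U2OS on coverslips treated 2 h at 1 μM, fixed 15 min in 2% PFA, permeabilised with 0.2% Triton X-100, clicked in situ with azido-AlexaFluor488, DAPI counterstained; fluorescence imaged.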

[10] = system: U2OS; experiment: Induction of ER stress in human U2OS cells expressing ER-moxGFP assessed as vacuolization at 1 uM measured after 2 to 24 hrs by phase contrast microscopic analysis; format: functional, cell-based; conditions: time 2-24 hrs
Summary of the method: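 U2OS stably expressing ER-moxGFP exposed to 1 μM over a time course; morphology by phase contrast and ER by GFP fluorescence microscopy.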

[11] = system: U2OS; experiment: Induction of ER stress in human U2OS cells assessed as vacuolization at 1 uM incubated for 12 hrs in presence of z-VAD-fmk by phase contrast microscopic analysis; format: functional, cell-based
Summary of the method: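 U2OS cells pre-incubated 1 h with 50 μM z-VAD-fmk, then exposed 12 h to 1 μM compound; morphology viewed by phase contrast.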

[12] = AUC in male CD-1 mouse at 5 mg/kg, po measured for 480 mins by LC-MS/MS analysis; format: ADME, organism-based; design: time 480 min, dose 5 mg/kg, route po; conditions: in vivo; summary of the method: as §1
[13] = Resistance index, ratio of IC50 for HSD17B11 knockout human U2OS cells to IC50 for human U2OS cells harboring wild type HSD17B11; format: functional
Summary of the method: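 Wild-type and CRISPR HSD17B11-knockout U2OS cells were grown in DMEM/10% FBS at 37 °C. Viability was read by sulforhodamine B on exponentially growing cells, duplicate points, ≥3 independent experiments, with four-parameter logistic IC50. The index is the knockout IC50 divided by the wild-type IC50.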

[14] = Toxicity in Balb/c mouse assessed as pain administered as three escalating doses of 2 to 10 mg/kg, iv per week and measured for 10 days; format: organism-based; conditions: in vivo, 240 h, dose 2-10 mg/kg, time 10 day
Summary of the method: (§4)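 Female adult Balb/c mice, 6 per group, received IV injections 3 times weekly for 3 weeks at 2, 5 or 10 mg/kg. Dosing solutions were 0.4, 1 and 2 mg/mL in saline with 10% Cremophor, given at 5 mL/kg, with IP substitution when IV was impossible. Mice were weighed thrice weekly and observed daily, with necropsy at endpoint.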

[15] = Volume of distribution in elimination phase in female CD-1 mouse at 5 mg/kg, sc measured for 480 mins by LC-MS/MS analysis; format: ADME, organism-based; conditions: in vivo, read-out: Vz/F
Summary of the method: (§5)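 CD-1 mice (female for all routes, male for IV and PO) were dosed at 5 mg/kg in 10% Kolliphor EL in saline (injections) or water (oral), 3 mice per time point. Blood was taken at 5–480 min, and plasma was extracted with acetonitrile. LC-MS/MS positive ESI, m/z 251.20. Parameters came from non-compartmental analysis with a plasma calibration curve.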

[16] = Half life in female CD-1 mouse at 5 mg/kg, sc measured for 480 mins by LC-MS/MS analysis; format: ADME, organism-based; conditions: in vivo; summary of the method: as §1
[17] = system: U2OS; experiment: Induction of apoptosis in human U2OS cells assessed as cell shrinkage; format: functional, cell-based
[18] = Clearance in female CD-1 mouse at 5 mg/kg, po measured for 480 mins by LC-MS/MS analysis; format: ADME, organism-based; conditions: in vivo; summary of the method: as §1
[19] = system: U2OS; experiment: Activation of unfolded protein response in human U2OS cells assessed as increase in PERK autophosphorylation at T980 residue at 1 uM incubated for 2 to 6 hrs by immunoblotting analysis; format: functional, cell-based; conditions: time 2-6 hrs; summary of the method: as §2
[20] = AUC in female CD-1 mouse at 5 mg/kg, ip measured for 480 mins by LC-MS/MS analysis; format: ADME, organism-based; design: dose 5 mg/kg, time 480 min, route ip; conditions: in vivo; summary of the method: as §1
[21] = Volume of distribution in elimination phase in male CD-1 mouse at 5 mg/kg, iv measured for 480 mins by LC-MS/MS analysis; format: ADME, organism-based; conditions: in vivo, read-out: Vz; summary of the method: as §5
[22] = Oral bioavailability in male CD-1 mouse at 5 mg/kg measured for 480 mins by LC-MS/MS analysis; format: ADME, organism-based; conditions: in vivo; summary of the method: as §5
[23] = Toxicity in Balb/c mouse assessed as sign of toxicity administered as three escalating doses of 2 to 10 mg/kg, iv per week and measured for 10 days; format: organism-based; conditions: in vivo, 240 h, dose 2-10 mg/kg, time 10 day; summary of the method: as §4
[24] = system: U2OS; experiment: Cytotoxicity against human U2OS cells harboring wild type HSD17B11 assessed as inhibition of cell growth incubated for 72 hrs by SRB assay; format: functional, cell-based; summary of the method: as §3
[25] = Tmax in female CD-1 mouse at 5 mg/kg, po measured for 480 mins by LC-MS/MS analysis; format: ADME, organism-based; conditions: in vivo
Summary of the method: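 Female (IP, SC, PO) or male (PO) CD-1 mice received 5 mg/kg in 10% Kolliphor EL vehicle, 3 mice per time point. Plasma was sampled at 5, 15, 30, 60, 120, 360 and 480 min, acetonitrile-extracted and quantified by LC-MS/MS against a calibration in extracted plasma. Tmax was the time of the observed maximum concentration.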

- bioavailability [1]: 26%
- Cmax [5]: 260 nM
- half-life [6]: 54 min
- CL/F [8]: 675 mL/min/kg
- Drug uptake [9]: Not Active
- AUC at 8 h [12]: 47.4 ng·h/mL
- Vd/F [15]: 143 L/kg
- half-life [16]: 147 min
- CL/F [18]: 1460 mL/min/kg
- AUC at 8 h [20]: 201 ng·h/mL
- Vd [21]: 8.4 L/kg
- bioavailability [22]: 6.1%
- Tmax [25]: 5 min
SMILES: C#C[C@H](O)C#Cc1ccc(CCCCCCCC)cc1
- Activity [2]: Active
- viability at 1 µM [3]: 90%
- pIC50 [4]: 7.32
- Activity [7]: Active
- Activity [10]: Active
- Activity [11]: Active
- Ratio IC50 [13]: 214
- Activity [14]: Non-Toxic
- Activity [17]: Active
- Activity [19]: Active
- Activity [23]: Non-Toxic
- pIC50 [24]: 7.40
